What was measured:
Type in all cases: functional
[1] = system: OVCAR-3; assay: Cytotoxicity against human OVCAR3 cells assessed as cell growth at 10 uM after 48 hrs by SRB assay relative to untreated control; conditions: OVCAR-3, 48 h, read-out: Activity
Summary of the method: (§1)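 NCI-60 one-dose screen: each agent added at 10 µM, cultures incubated 48 h. Endpoint by sulforhodamine B protein-binding dye read spectrophotometrically; growth expressed as percent of untreated control cells.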

[2] = system: K562; assay: Cytotoxicity against human K562 cells assessed as cell growth at 10 uM after 48 hrs by SRB assay relative to untreated control; conditions: K562, 48 h, read-out: Activity
Summary of the method: (§2)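 NCI-60 panel screen at a single concentration of 10 μM with 48 h incubation. Cell density measured by sulforhodamine B protein-binding dye and read spectrophotometrically. Growth expressed as percent of untreated control cells.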

[3] = system: HOP-92; assay: Cytotoxicity against human HOP92 cells assessed as cell growth at 10 uM after 48 hrs by SRB assay relative to untreated control; conditions: HOP-92, 48 h, read-out: Activity; summary of the method: as §2
[4] = system: LOX IMVI; assay: Cytotoxicity against human LOXIMVI cells assessed as cell growth at 10 uM after 48 hrs by SRB assay relative to untreated control; conditions: read-out: Activity; summary of the method: as §2
[5] = system: NCI-H460; assay: Cytotoxicity against human NCI-H460 cells assessed as cell growth at 10 uM after 48 hrs by SRB assay relative to untreated control; conditions: NCI-H460, 48 h, read-out: Activity; summary of the method: as §1
[6] = Cytotoxicity against human UO31 cells assessed as cell growth at 10 uM after 48 hrs by SRB assay relative to untreated control; conditions: UO-31, 48 h, read-out: Activity
Summary of the method: (§3)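 NCI-60 single-dose screen. Compounds were added to the cultures at 10 μM and incubated for 48 h. The end point was sulforhodamine B protein staining read spectrophotometrically. Growth is reported as percent of untreated control cells.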

[7] = Cytotoxicity against human OVCAR4 cells assessed as cell growth at 10 uM after 48 hrs by SRB assay relative to untreated control; conditions: OVCAR-4, 48 h, read-out: Activity; summary of the method: as §1
[8] = system: SF-268; assay: Cytotoxicity against human SF268 cells assessed as cell growth at 10 uM after 48 hrs by SRB assay relative to untreated control; conditions: SF-268, 48 h, read-out: Activity; summary of the method: as §1
[9] = system: KM12; assay: Cytotoxicity against human KM12 cells assessed as cell growth at 10 uM after 48 hrs by SRB assay relative to untreated control; conditions: KM12, 48 h, read-out: Activity; summary of the method: as §2
[10] = system: SNB-75; assay: Cytotoxicity against human SNB75 cells assessed as cell growth at 10 uM after 48 hrs by SRB assay relative to untreated control; conditions: SNB-75, 48 h, read-out: Activity; summary of the method: as §3
[11] = system: CAKI-1; assay: Cytotoxicity against human Caki1 cells assessed as cell growth at 10 uM after 48 hrs by SRB assay relative to untreated control; conditions: CAKI-1, 48 h, read-out: Activity; summary of the method: as §2
[12] = system: TK-10; assay: Cytotoxicity against human TK10 cells assessed as cell growth at 10 uM after 48 hrs by SRB assay relative to untreated control; conditions: TK-10, 48 h, read-out: Activity; summary of the method: as §3
[13] = system: RXF 393; assay: Cytotoxicity against human RXF393 cells assessed as cell growth at 10 uM after 48 hrs by SRB assay relative to untreated control; conditions: RXF 393, 48 h, read-out: Activity; summary of the method: as §1
[14] = system: COLO 205; assay: Cytotoxicity against human COLO205 cells assessed as cell growth at 10 uM after 48 hrs by SRB assay relative to untreated control; conditions: COLO 205, 48 h, read-out: Activity; summary of the method: as §2
[15] = system: HOP-62; assay: Cytotoxicity against human HOP62 cells assessed as cell growth at 10 uM after 48 hrs by SRB assay relative to untreated control; conditions: HOP-62, 48 h, read-out: Activity; summary of the method: as §2
[16] = system: DU-145; assay: Cytotoxicity against human DU145 cells assessed as cell growth at 10 uM after 48 hrs by SRB assay relative to untreated control; conditions: DU-145, 48 h, read-out: Activity; summary of the method: as §2
[17] = system: SR; assay: Cytotoxicity against human SR cells assessed as cell growth at 10 uM after 48 hrs by SRB assay relative to untreated control; conditions: read-out: Activity; summary of the method: as §3
[18] = system: IGROV-1; assay: Cytotoxicity against human IGROV1 cells assessed as cell growth at 10 uM after 48 hrs by SRB assay relative to untreated control; conditions: IGROV-1, 48 h, read-out: Activity; summary of the method: as §2
[19] = system: SW-620; assay: Cytotoxicity against human SW620 cells assessed as cell growth at 10 uM after 48 hrs by SRB assay relative to untreated control; conditions: SW-620, 48 h, read-out: Activity; summary of the method: as §3
[20] = system: A498; assay: Cytotoxicity against human A498 cells assessed as cell growth at 10 uM after 48 hrs by SRB assay relative to untreated control; conditions: A498, 48 h, read-out: Activity; summary of the method: as §2
[21] = system: MDA-MB-435; assay: Cytotoxicity against human MDA-MB-435 cells assessed as cell growth at 10 uM after 48 hrs by SRB assay relative to untreated control; conditions: MDA-MB-435, 48 h, read-out: Activity; summary of the method: as §1
[22] = system: MDA-MB-231; assay: Cytotoxicity against human MDA-MB-231 cells assessed as cell growth at 10 uM after 48 hrs by SRB assay relative to untreated control; conditions: MDA-MB-231, 48 h, read-out: Activity; summary of the method: as §1
[23] = system: HCC 2998; assay: Cytotoxicity against human HCC2998 cells assessed as cell growth at 10 uM after 48 hrs by SRB assay relative to untreated control; conditions: HCC 2998, 48 h, read-out: Activity; summary of the method: as §2
[24] = system: PC-3; assay: Cytotoxicity against human PC3 cells assessed as cell growth at 10 uM after 48 hrs by SRB assay relative to untreated control; conditions: PC-3, 48 h, read-out: Activity; summary of the method: as §1
[25] = system: HCT-116; assay: Cytotoxicity against human HCT116 cells assessed as cell growth at 10 uM after 48 hrs by SRB assay relative to untreated control; conditions: HCT-116, 48 h, read-out: Activity; summary of the method: as §2
[26] = Cytotoxicity against human UACC257 cells assessed as cell growth at 10 uM after 48 hrs by SRB assay relative to untreated control; conditions: UACC-257, 48 h, read-out: Activity; summary of the method: as §3
[27] = system: NCI-H226; assay: Cytotoxicity against human NCI-H226 cells assessed as cell growth at 10 uM after 48 hrs by SRB assay relative to untreated control; conditions: NCI-H226, 48 h, read-out: Activity; summary of the method: as §1
[28] = system: OVCAR-8; assay: Cytotoxicity against human OVCAR8 cells assessed as cell growth at 10 uM after 48 hrs by SRB assay relative to untreated control; conditions: OVCAR-8, 48 h, read-out: Activity; summary of the method: as §1
[29] = system: RPMI-8226; assay: Cytotoxicity against human RPMI8226 cells assessed as cell growth at 10 uM after 48 hrs by SRB assay relative to untreated control; conditions: RPMI-8226, 48 h, read-out: Activity; summary of the method: as §1
[30] = system: SK-MEL-28; assay: Cytotoxicity against human SK-MEL-28 cells assessed as cell growth at 10 uM after 48 hrs by SRB assay relative to untreated control; conditions: SK-MEL-28, 48 h, read-out: Activity; summary of the method: as §3
[31] = system: SF-295; assay: Cytotoxicity against human SF295 cells assessed as cell growth at 10 uM after 48 hrs by SRB assay relative to untreated control; conditions: SF-295, 48 h, read-out: Activity; summary of the method: as §1

With `C[C@H]1NC(c2ccc(Br)cc2)=Nc2nc3ccccn3c2C1=O` the growth at 10 µM [1] was 95.9%, the growth at 10 µM [2] was 84.8% and the growth at 10 µM [3] was 66.6%. For the same molecule, the growth at 10 µM [4] was 92.3%, the growth at 10 µM [5] was 101% and the growth at 10 µM [6] was 51.5%. It also gave a growth at 10 µM [7] of 111%, a growth at 10 µM [8] of 99.8% and a growth at 10 µM [9] of 102%. The growth at 10 µM [10] was 89.3%, the growth at 10 µM [11] was 93.2% and the growth at 10 µM [12] was 98.3%. For the same molecule, the growth at 10 µM [13] was 94.8%, the growth at 10 µM [14] was 106% and the growth at 10 µM [15] was 69.8%. The growth at 10 µM [16] was 108%, the growth at 10 µM [17] was 77.7% and the growth at 10 µM [18] was 81.1%. The growth at 10 µM [19] was 97%, the growth at 10 µM [20] was 87.6% and the growth at 10 µM [21] was 95.4%. For the same molecule, the growth at 10 µM [22] was 74%, the growth at 10 µM [23] was 112% and the growth at 10 µM [24] was 83.8%. For the same molecule, the growth at 10 µM [25] was 90.2%, the growth at 10 µM [26] was 101% and the growth at 10 µM [27] was 85.7%. For the same molecule, the growth at 10 µM [28] was 94.5%, the growth at 10 µM [29] was 91% and the growth at 10 µM [30] was 97.5%. For the same molecule, the growth at 10 µM [31] was 96.9%.

Molecule `C[C@@H]1NC(c2ccc(Br)cc2)=Nc2nc3ccccn3c2C1=O` has a growth at 10 µM [1] of 17.3%, a growth at 10 µM [2] of 24.3% and a growth at 10 µM [3] of 59.5%. It also gave a growth at 10 µM [4] of 52.4%, a growth at 10 µM [5] of 32.5% and a growth at 10 µM [6] of 62%. It also gave a growth at 10 µM [7] of 77.5%, a growth at 10 µM [8] of 83.4% and a growth at 10 µM [9] of 29.6%. For the same molecule, the growth at 10 µM [10] was 50.2%, the growth at 10 µM [11] was 44.1% and the growth at 10 µM [12] was 110%. The growth at 10 µM [13] was 68.2%, the growth at 10 µM [14] was 26.3% and the growth at 10 µM [15] was 55.8%. The growth at 10 µM [16] was 87.7%, the growth at 10 µM [17] was 30% and the growth at 10 µM [18] was 43.1%. It also gave a growth at 10 µM [19] of 38%, a growth at 10 µM [20] of 69.9% and a growth at 10 µM [21] of -13%. It also gave a growth at 10 µM [22] of 52.7%, a growth at 10 µM [23] of 69% and a growth at 10 µM [24] of 63.2%. It also gave a growth at 10 µM [25] of 29.2%, a growth at 10 µM [26] of 70% and a growth at 10 µM [27] of 68.3%. The growth at 10 µM [28] was 72.5%, the growth at 10 µM [29] was 94% and the growth at 10 µM [30] was 66.2%. For the same molecule, the growth at 10 µM [31] was 40.9%.

Source: ChEMBL document CHEMBL3124806, “Imidazopyridine-fused [1,3]-diazepinones: synthesis and antiproliferative activity” (Eur J Med Chem, 2014)
